Source: PubChem
Yeast superoxide = caloric restriction mimetics inhibiting age-related superoxide in yeast; S. cerevisiae aged cells, superoxide DHE fluorescence; stronger effect = lower value; 330,000 compounds, 0.18% hits; superoxide response (% of plate mean), % at 10 µM;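 active means superoxide response under a set limit, about three screen SD below normal, cut at about 65% in these data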;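 further: yeast aged for seven days with compound at 30 °C before DHE staining; 100% = average MFI of all compound-treated wells on the plate with controls excluded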
T cruzi inh = blocks replication of Trypanosoma cruzi; T. cruzi beta-gal in NIH3T3, luminescence, 90 h; 300,000 compounds, 1.4% hits; inhibition, % (no concentration beside the values); AID 1885;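 active means mean inhibition across valid replicates above about 55%, limit read from the data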;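 further: signal also drops with host cell toxicity which is not excluded here; 0% = plate median of DMSO wells and 100% = zero luminescence signal; higher percent means less beta-gal luminescence so fewer parasites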
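assay system = mouse NIH/3T3 fibroblasts infected with β-gal-expressing T. cruzi Tulahuen C4 | input = 5,000 NIH/3T3 host cells per well | buffer or medium = DMEM plus 2% FBS | timing = 3 h host attachment, then at least 90 h co-culture | measured by = GalScreen luminescence, 60 min | evaluation = luminescence reflecting intracellular parasite burden, expressed as percent inhibition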
CendR NRP1 mod = modulators of CendR peptide binding to human neuropilin-1; AID 602438; 360,000 compounds, 0.85% hits; inhibition, % at 25 µM; FAM-RPARPAR peptide binding to NRP-1, fluorescence polarization;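 active means inhibition or corrected inhibition above about 18%, plus a signal ratio from 0.5 to 1.5, limit read from the data, passing the limit was not always enough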
Target sequence (O14786 whole entry, looked up): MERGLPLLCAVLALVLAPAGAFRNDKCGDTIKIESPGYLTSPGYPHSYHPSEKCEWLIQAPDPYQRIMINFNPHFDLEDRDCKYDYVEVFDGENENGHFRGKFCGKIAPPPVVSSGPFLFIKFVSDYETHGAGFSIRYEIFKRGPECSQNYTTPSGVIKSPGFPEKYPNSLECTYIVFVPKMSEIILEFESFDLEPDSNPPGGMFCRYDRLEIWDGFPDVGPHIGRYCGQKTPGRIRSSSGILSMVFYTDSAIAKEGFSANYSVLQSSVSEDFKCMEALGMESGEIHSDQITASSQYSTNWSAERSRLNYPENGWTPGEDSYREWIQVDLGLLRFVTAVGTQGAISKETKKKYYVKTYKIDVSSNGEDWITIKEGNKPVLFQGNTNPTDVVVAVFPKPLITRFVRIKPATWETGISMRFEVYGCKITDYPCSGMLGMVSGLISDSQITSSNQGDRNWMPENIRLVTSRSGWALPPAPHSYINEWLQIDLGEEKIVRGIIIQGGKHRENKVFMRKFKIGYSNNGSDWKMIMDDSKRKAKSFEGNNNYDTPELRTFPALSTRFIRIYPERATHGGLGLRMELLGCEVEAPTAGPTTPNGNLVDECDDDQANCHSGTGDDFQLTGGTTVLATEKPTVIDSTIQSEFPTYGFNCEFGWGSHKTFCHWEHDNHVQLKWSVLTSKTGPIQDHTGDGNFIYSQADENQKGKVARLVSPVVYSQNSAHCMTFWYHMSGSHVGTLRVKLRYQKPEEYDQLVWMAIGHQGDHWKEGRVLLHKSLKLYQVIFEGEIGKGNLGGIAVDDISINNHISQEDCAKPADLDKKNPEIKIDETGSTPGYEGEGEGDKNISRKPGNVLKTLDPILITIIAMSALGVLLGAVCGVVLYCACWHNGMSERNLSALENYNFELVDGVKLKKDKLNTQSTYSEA
AI-2 QS mod = modulates the Vibrio harveyi AI-2 quorum sensing system. Vibrio harveyi JMH597 AI-2 luminescence/OD600 ratio, 9 h; stronger effect = lower value; strain lacks LuxN and CqsS sensors; 0 = neutral-control median. activity change, % at 7.5 µM. 300,000 compounds, 0.4% hits; in the data active means activity change below about -75%, passing the limit was not always enough;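 further: luminescence divided by OD600 gain over 9 h not by final OD600 alone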
HIF activator = HIF pathway transcriptional activation. U2OS HRE-luciferase reporter, luminescence; normalized: DMSO 0%, desferrioxamine 100%. AID 1910. activation, % at 7.5 µM (by protocol). 300,000 compounds, 0.32% hits;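 active means mean activation of at least 10% of the iron chelator positive control signal, with at least half of replicates also reaching 10%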
V-ATPase pHluor = alters yeast V-ATPase proton transport. response, % at 10 µM. AID 504577. S. cerevisiae, pHLuorin cytosolic pH fluorescence. 350,000 compounds, 0.37% hits; in the data active means response mostly above about 7.3%, no sharp cut-off; inactive means mostly below about 5.4%; further: actives read high
Numbers without * were called inactive. Hits are enriched below; roughly 3% of the tested compounds scored in any of these assays.

Screening O=C1CCCc2nc3c(cc21)C(O)Oc1ccccc1-3 (stereo unspecified) returned Yeast superoxide 93, T cruzi inh -21, CendR NRP1 mod -2, AI-2 QS mod 16, HIF activator -1 and V-ATPase pHluor 16*.
Screening COC(=O)N[C@@H]1C[C@H]2[C@@H]3CC[C@H]4C[C@@H](OC)CC[C@]4(C)[C@H]3CC[C@]12C returned Yeast superoxide 111, CendR NRP1 mod 28* and V-ATPase pHluor -4.
N#Cc1nc(-c2ccco2)oc1N1CCN(Cc2ccccc2)CC1 was read as Yeast superoxide 103, T cruzi inh -2, CendR NRP1 mod 1, AI-2 QS mod 25, HIF activator 0 and V-ATPase pHluor -2.
Screening C=CCOc1ccc(CNC(C)(C)C)cc1OC returned Yeast superoxide 89, T cruzi inh -2, CendR NRP1 mod 24*, AI-2 QS mod 20, HIF activator 0 and V-ATPase pHluor 3.
For CCC(=O)NC(c1ccc(Cl)cc1Cl)c1ccc2cccnc2c1O (stereo unspecified) the results were Yeast superoxide 97, T cruzi inh 67*, CendR NRP1 mod 8, AI-2 QS mod 31, HIF activator 102* and V-ATPase pHluor -3.
CCN1CCN(CCCNC(=O)c2ccc(/C=C3/Sc4ccccc4N(Cc4ccccc4F)C3=O)cc2)CC1 was read as Yeast superoxide 89, T cruzi inh 57*, CendR NRP1 mod 5, AI-2 QS mod 27, HIF activator 0 and V-ATPase pHluor -7.
For COc1cc(OC)cc(C(=O)NNc2nc3cc4c(cc3s2)OCO4)c1 the results were Yeast superoxide 102, T cruzi inh 3, CendR NRP1 mod -8, AI-2 QS mod -18, HIF activator 0 and V-ATPase pHluor -1.
`COc1ccccc1N(C)S(=O)(=O)c1ccc(C(=O)Nc2cccc(Br)c2)cc1` gave Yeast superoxide 124, CendR NRP1 mod 27* and V-ATPase pHluor 1.
`COc1cc(OC)c2ccc(=O)oc2c1C(CCN1CCCC1)c1ccc(N(C)C)cc1` (stereo unspecified) gave Yeast superoxide 106, T cruzi inh 8, CendR NRP1 mod 14, AI-2 QS mod -6, HIF activator -1 and V-ATPase pHluor 1.
For O=C(CC12CC3CC(CC(C3)C1)C2)NC(=S)NCc1ccco1 the results were Yeast superoxide 92, T cruzi inh 56*, CendR NRP1 mod 6, AI-2 QS mod 34, HIF activator -2 and V-ATPase pHluor 3.
For CC1(C)N=C(N)N=C(N)N1c1ccc(Oc2ccc(Cl)cc2)c(Cl)c1 the results were Yeast superoxide 89, T cruzi inh 55*, CendR NRP1 mod 0, AI-2 QS mod 20, HIF activator -1 and V-ATPase pHluor -104.
Screening Cc1c(Cl)ccc2sc(NC(=O)CN3C(=O)c4ccccc4C3=O)nc12 returned Yeast superoxide 97, T cruzi inh 0, CendR NRP1 mod -10, AI-2 QS mod -95*, HIF activator 0 and V-ATPase pHluor 0.
`CCC(C)NC(=O)[C@H]1N2C(=O)c3ccccc3C2SC1(C)C` (stereo partly specified) gave Yeast superoxide 104, T cruzi inh 0, CendR NRP1 mod 4, AI-2 QS mod -5, HIF activator 0 and V-ATPase pHluor -1.
`CN1CCC(OC(=O)c2ccccc2)CC1` gave Yeast superoxide 84, T cruzi inh 60*, CendR NRP1 mod 4, AI-2 QS mod 1, HIF activator 0 and V-ATPase pHluor 4.
`CSc1ccccc1NC(=O)CN(C)C(=O)COc1cccc2cccnc12` gave Yeast superoxide 97, CendR NRP1 mod 27* and V-ATPase pHluor -1.
COC(=O)c1cc(C)nc2c1C(=O)C(=O)C=C2N1CCOCC1 was read as Yeast superoxide 112, T cruzi inh 67*, CendR NRP1 mod 29*, AI-2 QS mod 17, HIF activator -2 and V-ATPase pHluor -1.
Screening COc1ccc(/C=C/C(=O)N2c3ccccc3Sc3ccc(C(F)(F)F)cc32)cc1 returned Yeast superoxide 87, T cruzi inh 57*, CendR NRP1 mod -21, AI-2 QS mod 42, HIF activator 0 and V-ATPase pHluor 3.
Screening O=C(NC1CCC(CC2CCC(NC(=O)C(Cl)Cl)CC2)CC1)C(Cl)Cl (stereo unspecified) returned Yeast superoxide 106, T cruzi inh -3, CendR NRP1 mod 0, AI-2 QS mod 12, HIF activator -1 and V-ATPase pHluor 2.
`CCOC(=O)N1CCN(C(=O)c2cc(-c3ccc(F)cc3)[nH]c2C)CC1` gave Yeast superoxide 103, T cruzi inh -14, CendR NRP1 mod -6, AI-2 QS mod 19, HIF activator 0 and V-ATPase pHluor -5.
For COc1ccccc1CNc1n[nH]c(NCc2ccccc2OC)n1 the results were Yeast superoxide 94, CendR NRP1 mod 9, AI-2 QS mod -30 and V-ATPase pHluor -8.
Screening CCCC(=O)C1=C(O)C(C(=O)OC)C(C)(C)CC1=NCCCCCC(=O)O (stereo unspecified) returned Yeast superoxide 98, T cruzi inh -4, CendR NRP1 mod 2, AI-2 QS mod 4, HIF activator 0 and V-ATPase pHluor 1.
For CO/N=C/NC(=O)c1c(OC)ccnc1Oc1ccccc1 the results were Yeast superoxide 109, T cruzi inh -17, CendR NRP1 mod 26*, AI-2 QS mod 15, HIF activator 0 and V-ATPase pHluor -5.
`CN(C(=O)c1ccc(NC(=O)Cc2cccc(NC(=O)C3CCCN(C(=O)C4CC4)C3)c2)cc1)C1CCCC1` (stereo unspecified) gave Yeast superoxide 110, CendR NRP1 mod 23 and V-ATPase pHluor 6.
Screening Cc1cc(N2CCN(C)CC2)nc2ccc(NC(=S)N3CCN(c4ccc(Cl)cc4)CC3)cc12 returned Yeast superoxide 110, T cruzi inh 61*, CendR NRP1 mod -7, AI-2 QS mod 6, HIF activator 0 and V-ATPase pHluor 1.
Screening CCCc1sc(N)nc1-c1ccc(C)cc1 returned Yeast superoxide 111, T cruzi inh 5, CendR NRP1 mod 17*, AI-2 QS mod 22, HIF activator 0 and V-ATPase pHluor 8.
